# Hits are enriched below; roughly 3% of the tested compounds scored in any of these assays.
# PvdQ acylase: P. aeruginosa PvdQ acylase inhibition. inhibition, % at 10 µM. purified PvdQ acylase, fluorescence plate reader. actives 0.063% (n = 340,000); in the data active = inhibition above about 30%, passing the limit was not always enough; inconclusive = no clear call, values can overlap the other calls;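 also: 0% = vehicle neutral wells and 100% = reference inhibitor wells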
# HSF-1 act: increases HSF-1 driven luciferase reporter signal. NIH3T3-HGL HSF-1 luciferase reporter, MG132, 8 h; 100% = twice DMSO control signal. activation, % at 9 µM. actives 1.7% (n = 300,000);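 active = mean replicate activation of at least 50% with a set share of replicates each reaching 50%; inconclusive = only one of those two conditions met; inactive = mean below 50% and too few replicates reaching it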;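 also: 0% = median of the neutral control wells and 100% = twice that signal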
# N-glyco inh: N-linked glycosylation inhibition; D54 ERlucT glycosylation luciferase reporter, 24 h; percent of 100 nM tunicamycin response; reporter increase, % at 12.5 µM; actives 0.23% (n = 360,000);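 active = mean luciferase reporter signal, scaled so untreated is 0 and the glycosylation-blocking control 100, at or above a set limit in every replicate; inconclusive = mean reaches the limit but not every replicate does; inactive = mean below the limit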;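 also: luciferase carries N-glycosylation sites so blocking glycosylation raises the light; 0% = median of neutral control wells and 100% = median of 100 nM tunicamycin wells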
# T cruzi repl: T. cruzi replication inhibition | T. cruzi beta-gal in NIH3T3, luminescence, 90 h | inhibition, % (no concentration beside the values) | actives 1.4% (n = 300,000) | AID 1885;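 active = mean inhibition across valid replicates above about 55%, limit read from the data; inconclusive = mean below that limit but half or more replicates reach it; inactive = mean below it, under half of replicates reach it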;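 also: signal also drops with host cell toxicity which is not excluded here; 0% = plate median of DMSO wells and 100% = zero luminescence signal; higher percent means less beta-gal luminescence so fewer parasites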
#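 System: mouse NIH/3T3 fibroblasts infected with β-gal-expressing T. cruzi Tulahuen C4 / Input: NIH/3T3 cells, 5,000 per well / Buffer or medium: Low-serum DMEM with 2% FBS / Probe or stimulus: 5000 reporter trypomastigotes per well / Schedule: ≥90 h infection period, 3 h prior cell attachment / Measured by: GalScreen luminescence, 60 min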
# PfHsp90 yeast 2: reduces growth (ATP signal) of yeast expressing P. falciparum Hsp90; inhibition, % at 9.4 µM; actives 0.32% (n = 310,000); S. cerevisiae expressing PfHsp90, BacTiter-Glo ATP, 48 h; yeast lacking PDR1 and PDR3 efflux regulators;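 active = every replicate shows inhibition above about 80%, whatever the replicate mean, limit read from the data; inconclusive = mean inhibition reaches the set limit but some replicate falls short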;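 also: 0% = DMSO neutral controls and 100% = 20 µM radicicol positive controls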
# CaV13 ICDI inh: Disruptors of the CACNA1D IQ motif to Ca2+-dependent inactivation inhibitor domain association, primary screening, Förster resonance energy transfer in intact living …; inhibition, % at 12.3 µM; HEK cells, CFP/YFP FRET ICDI-IQ, plate reader, 10 min; percent FRET-ratio fall versus neutral wells; actives 0.098% (n = 340,000);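 active = mean replicate inhibition of at least 30% and at least 1% of replicates passing that level; inconclusive = only one of the two criteria is met; inactive = neither criterion is met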;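 also: 0% = median of the neutral control wells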
# Numbers without * were called inactive; ? = inconclusive; nt = no result shown; + = active, no number.
SMILES,PvdQ acylase,HSF-1 act,N-glyco inh,T cruzi repl,PfHsp90 yeast 2,CaV13 ICDI inh
Cc1nc([N+](=O)[O-])c(Br)n1Cc1ccccc1,-9,77*,8,-10,-40,-4
Cc1nc2c(-c3ccccc3)c[nH]n2c(=O)c1Cc1ccccc1,-5,-23,-1,62*,-43,-6
CCC1=C(NCc2ccccc2)COC1=O,nt,nt,1,nt,nt,-17
COc1ccc(-c2c(C(=O)c3ccc(Br)cc3)[nH]c(N)c2C(=O)NCCc2c[nH]c3ccccc23)cc1OC,nt,nt,nt,nt,nt,-16
COC(=O)c1sc(-c2ccc(Cl)cc2)cc1NC(=O)/C=C/C(=O)O,-13,66*,1,9,-3,-5
NS(=O)(=O)c1ccc(NC(=O)CCCCC(=O)Nc2ccc(S(N)(=O)=O)cc2)cc1,-10,7,2,-9,-22,-5
O=C(CSc1ncnc2c1nnn2Cc1ccc(F)cc1)NC1CCCCC1,0,32,0,79*,7,-3
CCCN(C(=O)CCc1cn(CCC)c2ccccc12)c1ccc(N(C)c2ccccn2)cc1,nt,nt,nt,nt,nt,-8
O=C(O)C1=CC[C@@H](c2ccc(Cl)cc2)N(S(=O)(=O)c2ccc(Cl)cc2)[C@H]1c1ccc(F)cc1,-8,nt,2,nt,27,39*
Clc1cccc(Nc2nc(-c3cccnc3)cs2)c1,-9,20,2,59*,0,-4
COn1c(-c2ccc(Cl)cc2)nc2ccc(Cl)cc21,-5,111*,-1,-18,nt,-6
COc1cc2c(OC(C)=O)c3c(c(-c4ccc5c(c4)OCO5)c2cc1OC)C(=O)OC3,3,-12,-14,30,31,nt
CC(=O)N1CCc2c(sc(NC(=O)c3ccc([N+](=O)[O-])o3)c2C#N)C1,16,-11,-22,-18,1,-4
O=C(O)CSc1nnc(CNc2ccc(Cl)cc2)n1Cc1ccccc1,-12,19,3,-1,nt,-4
O=C(Cc1cn(Cc2ccccc2)c2ccccc12)Nc1ccc(Oc2cccnc2)cc1,nt,nt,nt,nt,nt,-12
COc1ccc2c(c1)OC[C@H]1[C@H]2N2C(=O)c3cc(Br)ccc3NC(=O)[C@@]2(C)[C@H]1c1ccccc1,-15,nt,36*,nt,102*,nt
COc1cc(F)ccc1Oc1cccc2c1S(=O)(=O)N([C@H](C)c1ccccc1)C[C@@H](COCc1ccccc1)O2,nt,nt,nt,nt,nt,-5
CC(C)n1cc(/C=N/NC(=O)COc2cccc3cccnc23)c2ccccc21,-7,78*,-3,15,-3,-3
Cn1nc([N+](=O)[O-])nc1Oc1ccc2ccccc2c1,-2,2,2,47,-25,-5
CN1c2ccc([N+](=O)[O-])cc2N(C)C1(C)c1ccccc1 (centres undefined),11,33,1,57*,-20,-5
FC(F)(F)c1cccc(CN2CCC(c3cc(-c4cccs4)n[nH]3)CC2)c1,-9,-1,7,61*,-11,-9
Cc1cccc(CCNc2nc3ccccc3n3nnnc23)c1,-5,19,-1,-7,15,-5
CCOc1ccc(CN2CCN(Cc3nc(C(C)C)cs3)CC2CCO)cc1 (centres undefined),nt,8,nt,58*,nt,-7
CCn1c(=NC(=O)CS(=O)(=O)c2ccccc2)sc2cccc(OC)c21,2,14,-4,58*,7,-7
COC(=O)[C@]12C[C@H](CC(=O)N3CCCCC3)C(=O)N(Cc3ccccc3)C1=C[C@H](C(C)C)O[C@@H]2C1CC1,nt,nt,nt,nt,nt,-10
SMILES,PvdQ acylase,HSF-1 act,N-glyco inh,T cruzi repl,PfHsp90 yeast 2,CaV13 ICDI inh
COc1ccc(NC(=O)C(c2ccccc2)n2c(=O)c(-c3ccco3)nc3ccccc32)cc1 (centres undefined),nt,nt,nt,nt,nt,-9
Cc1cc(/C=C(\C#N)C(=O)Nc2ccccc2)c(C)n1-c1cccnc1,9,58*,-9,-2,7,-7
C[C@H]1CN([C@@H](C)CO)C(=O)Cc2cc(NC(=O)CCC(F)(F)F)ccc2O[C@H]1CN(C)S(=O)(=O)c1ccc(Cl)cc1,-6,nt,32*,nt,nt,-7
CCCN(CCC)c1nc(N)c(C#N)c(CC#N)c1C#N,-4,115*,2,21,8,nt
Cc1ccc(O)c(C(=O)c2cnc3c(c2)c(-c2ccc(F)cc2)c(C#N)c(=O)n3C)c1,3,63*,-7,2,nt,7
O=[N+]([O-])c1ccc2nc(-[n+]3c(-c4ccccc4)cc(-c4ccccc4)cc3-c3ccccc3)[nH]c2c1,7,-1,-7,58*,0,nt
COc1ccc(S(=O)(=O)N2CCC3CC2c2c(-c4ccc(C(F)(F)F)cc4)cccc23)cc1 (centres undefined),nt,nt,-1,nt,nt,-11
CCCCCCCCN1C(=O)[C@@H](CC(=O)N2CCN(C(=O)C3CC3)CC2)C[C@@]2(C(=O)OC)C1=C[C@H](C1CCCC1)O[C@@H]2C,nt,nt,nt,nt,nt,-5
COc1ccccc1OCCNC(=O)c1ccc(Br)cc1,-22,?,-2,5,97*,-2
CCCc1cc(=O)oc2cc(C)c(CN3CCCC3)c(O)c12,-13,63*,0,19,nt,-4
CC(C)N(Cc1nc(-c2ccc(Cl)cc2)no1)C(=O)CN(C)S(=O)(=O)c1ccc(Cl)cc1,-10,85*,-3,56*,nt,-8
C[C@H](O)[C@@H]1CN2CCc3c([nH]c4c(-c5ccccc5)cccc34)[C@@H]2C[C@@H]1N(C)C(=S)NCCc1ccccc1,nt,nt,nt,nt,nt,-5
Cc1ccc(OCc2ccc(-c3ccccc3)cc2)c([N+](=O)[O-])n1,-8,23,-1,5,43,-3
CC(C)(C)c1ccc(OCc2ccc(C(=O)Nc3cccnc3)o2)cc1,-4,28,29*,6,26,-7
O=C(CSc1nc2[nH]ncc2c(=O)n1-c1ccccc1)NCCc1ccccc1,-26,-13,4,7,-5,5
CCCCCCCCN1C(=O)[C@@H](CC(=O)N2CCN(C(=O)OCC)CC2)C[C@@]2(C(=O)OC)C1=C[C@H](C(C)(C)C)O[C@@H]2C,nt,nt,nt,nt,nt,-8
CCCOC1CCCN(C(=O)c2cc(COc3ccc(-n4cncn4)cc3)on2)C1 (centres undefined),-4,60*,2,-30,3,-3
CC1CN(CCOCCSc2ccc(Cl)cc2)CC(C)O1 (centres undefined),-19,16,-1,62*,-10,-4
CCN(CC)CCNc1cc(C)c(C#N)c2nc3ccccc3n12,-17,3,7,57*,21,-20

# Bioassay records deposited in PubChem by Broad Institute.
